Counter-ions that a name gives are not always drawn.
What was measured:
[1] = Ionization constant was determined; type: physicochemical
Summary of the method: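 Determined by pH-metric titration in 0.1 M KNO₃ at 21 °C.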

[2] = Inhibitory concentration against tyramine oxidase of Arthrobacter spp.; Not determined.
[3] = Inhibitory concentration against tyramine oxidase of Arthrobacter spp.; Irreversible inhibition
[4] = Inhibitory concentration against tyramine oxidase of Arthrobacter spp.; Competitive inhibition
[5] = target: T1, Amine oxidase [flavin-containing] A (Homo sapiens, UniProt P21397); test: Inhibitory concentration for human liver monoamine oxidase A
T1 sequence (P21397 whole entry): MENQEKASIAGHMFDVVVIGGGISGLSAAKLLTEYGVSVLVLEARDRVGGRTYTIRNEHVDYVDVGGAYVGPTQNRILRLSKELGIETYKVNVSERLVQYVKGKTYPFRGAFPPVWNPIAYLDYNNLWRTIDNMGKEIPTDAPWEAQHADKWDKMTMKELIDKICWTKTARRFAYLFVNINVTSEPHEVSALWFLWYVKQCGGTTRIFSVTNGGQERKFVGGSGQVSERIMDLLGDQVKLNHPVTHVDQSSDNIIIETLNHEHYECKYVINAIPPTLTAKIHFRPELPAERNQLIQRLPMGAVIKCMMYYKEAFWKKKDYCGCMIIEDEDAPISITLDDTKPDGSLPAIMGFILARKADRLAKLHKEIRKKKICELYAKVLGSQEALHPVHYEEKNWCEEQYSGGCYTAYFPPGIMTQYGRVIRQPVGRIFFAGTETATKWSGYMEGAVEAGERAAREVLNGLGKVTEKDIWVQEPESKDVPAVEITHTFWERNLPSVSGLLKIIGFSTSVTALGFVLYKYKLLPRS

[6] = target: T2, Amine oxidase [flavin-containing] B (Homo sapiens, UniProt P27338); test: Inhibitory concentration for human liver monoamine oxidase B
T2 sequence (P27338 whole entry): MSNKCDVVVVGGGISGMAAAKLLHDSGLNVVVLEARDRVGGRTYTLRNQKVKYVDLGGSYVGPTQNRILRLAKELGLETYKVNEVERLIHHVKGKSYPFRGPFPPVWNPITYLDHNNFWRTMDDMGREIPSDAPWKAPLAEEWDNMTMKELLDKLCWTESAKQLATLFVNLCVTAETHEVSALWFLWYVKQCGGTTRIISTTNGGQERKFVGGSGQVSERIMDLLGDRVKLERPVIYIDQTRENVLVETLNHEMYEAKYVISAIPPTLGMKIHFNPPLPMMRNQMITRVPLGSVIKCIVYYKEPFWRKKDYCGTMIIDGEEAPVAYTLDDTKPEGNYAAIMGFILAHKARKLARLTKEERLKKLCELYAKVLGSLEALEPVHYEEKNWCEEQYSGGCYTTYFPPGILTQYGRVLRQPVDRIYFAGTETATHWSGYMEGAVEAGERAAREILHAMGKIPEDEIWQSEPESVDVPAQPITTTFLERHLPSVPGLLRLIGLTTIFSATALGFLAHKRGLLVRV

[7] = Inhibition concentration against tyramine oxidase of Arthrobacter spp.; Partially irreversible inhibition

Row | Compound | pKa ([1]; read-out: pKa) | IC50 [4] [µM] | also measured
1 | Cc1ccc([C@@]2(F)C[C@@H]2N)cc1 | 7.04 |  | IC50 [2]: 51 µM
2 | NC1CC1c1ccccc1 (stereo not drawn) | 8.5 |  | IC50 [3]: 33 µM
3 | N[C@@H]1C[C@]1(F)c1ccc(F)cc1 (relative stereo) | 7.31 | 8.1 | 
4 | Cc1ccc([C@@]2(F)C[C@H]2N)cc1 (relative stereo) | 7.41 | 0.39 | IC50 [5]: 6.7 µM; IC50 [6]: 6.7 µM
5 | N[C@@H]1C[C@]1(F)c1ccccc1 (relative stereo) | 6.98 |  | IC50 [7]: 190 µM
6 | N[C@H]1C[C@]1(F)c1ccccc1 (relative stereo) | 7.35 | 3.6 | 
7 | N[C@H]1C[C@]1(F)c1ccc(F)cc1 (relative stereo) | 6.88 |  | IC50 [7]: 75 µM
8 | N[C@@H]1C[C@H]1c1ccccc1 (relative stereo) [TRANYLCYPROMINE HYDROCHLORIDE] | 8.47 | 35 | 
9 | Cl.NC1CC1(F)c1ccc(Cl)cc1 (stereo in doubt) |  |  | IC50 [7]: 89 µM; pKa [1]: 6.81
10 | NC1CC1(F)c1ccc(Cl)cc1 (trans isomer) | 7.19 | 3.7 | 
11 | NNC(N)=O [HYDRAZINECARBOXAMIDE] |  |  | IC50 [5]: 6.7 µM

— ChEMBL document CHEMBL1138842, “Fluorinated phenylcyclopropylamines. 2. Effects of aromatic ring substitution and of absolute configuration on inhibition of microbial tyramine oxidase” (J Med Chem, 2004)
